Experiment [1] concerns the target T1, Ornithine aminotransferase, mitochondrial (Homo sapiens) (UniProt P04181).
T1 sequence (whole entry): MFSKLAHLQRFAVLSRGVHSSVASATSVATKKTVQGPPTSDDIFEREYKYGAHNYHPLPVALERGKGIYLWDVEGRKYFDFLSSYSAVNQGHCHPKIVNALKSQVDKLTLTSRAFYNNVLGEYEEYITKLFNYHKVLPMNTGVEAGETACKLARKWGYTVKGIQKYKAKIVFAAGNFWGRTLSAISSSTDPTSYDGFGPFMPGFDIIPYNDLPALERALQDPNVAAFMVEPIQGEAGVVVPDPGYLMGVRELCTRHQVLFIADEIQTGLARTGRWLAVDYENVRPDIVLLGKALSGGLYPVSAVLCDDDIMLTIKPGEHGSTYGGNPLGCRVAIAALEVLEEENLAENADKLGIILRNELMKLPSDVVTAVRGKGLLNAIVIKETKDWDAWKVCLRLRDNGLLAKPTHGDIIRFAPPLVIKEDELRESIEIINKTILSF
The experiment is described as follows: Binding affinity to ornithine delta-amino transferase in human HeLa cells by silver stained SDS/PAGE method. Format: cell-based. A digest of the protocol: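 HeLa nuclear extract, dialysed into buffer B (20 mM Hepes-KOH pH 7.5, 10 mM KCl, 1.5 mM MgCl₂, EDTA, EGTA, DTT, PMSF, plus 150 mM NaCl) with 0.1% Nonidet P-40. Extract fractionated on Hitrap Q anion exchange; fractions incubated overnight at 4°C with biotinylated probe precoupled to avidin agarose. Bound proteins resolved by silver-stained SDS/PAGE; specific ~50 kDa bands identified by mass spectrometry.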

Experiment [2] in a line: Binding affinity to tubulin.
Experiment [3] relates to Ornithine aminotransferase, mitochondrial (Xenopus laevis). The experiment is described as follows: Binding affinity to ornithine delta-amino transferase in RanGTP L43E mutant pre-treated Xenopus egg extracts. Particulars: egg extract.
The target of experiment [4] is T2, Ornithine aminotransferase, mitochondrial (Mus musculus) (UniProt P29758).
T2 sequence (whole entry): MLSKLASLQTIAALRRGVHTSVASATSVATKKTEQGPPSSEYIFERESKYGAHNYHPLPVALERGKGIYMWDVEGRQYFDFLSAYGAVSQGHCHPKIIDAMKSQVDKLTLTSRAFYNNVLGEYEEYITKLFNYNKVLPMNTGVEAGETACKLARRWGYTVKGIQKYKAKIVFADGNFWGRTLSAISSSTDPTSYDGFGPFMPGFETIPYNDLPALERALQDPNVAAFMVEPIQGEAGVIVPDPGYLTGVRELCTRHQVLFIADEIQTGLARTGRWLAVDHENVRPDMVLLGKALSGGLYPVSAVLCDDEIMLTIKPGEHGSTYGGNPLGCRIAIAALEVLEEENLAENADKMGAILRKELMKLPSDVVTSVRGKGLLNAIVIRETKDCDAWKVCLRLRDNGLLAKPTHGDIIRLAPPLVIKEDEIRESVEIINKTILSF
The experiment is described as follows: Inhibition of ornithine delta-amino transferase activity in mouse liver mitochondria. A digest of the protocol:
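Crude OAT prepared from mouse liver. Enzyme added last with a compound dilution series; shaken at 37°C for 20 min. Δ¹-pyrroline-5-carboxylate detected by reaction with o-aminobenzaldehyde; absorbance read at 443.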

Experiment [5] has as its system HeLa. In words: Antimitotic activity in human HeLa cells. Format: functional, cell-based.
The next experiment has as its system Xenopus. In words: Effect on RanGTP L43E mutant-stimulated microtubule aster formations in Xenopus egg extract.
The test system of experiment [6] is HeLa. The experiment is described as follows: Cell cycle arrest in human HeLa cells by accumulation at 4N stage at 30 nM after 24 hrs. The experiment is classed as functional. In outline:
(§1)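 HeLa cells exposed to 30 nM compound for the indicated times. DNA content measured by FACS to score 2N versus tetraploid (4N) populations.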

Experiment [7] has as its system HeLa. In words: Cell cycle arrest in human HeLa cells by accumulation at 2N stage at 30 nM after 24 hrs. Format: functional. A digest of the protocol: as §1
The subject of experiment [8] is HeLa. In words: Cell cycle arrest in human HeLa cells assessed as phosphorylated histone H3 level at 30 nM after 24 hrs. Format: functional, cell-based. In outline: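 HeLa cells dosed with 30 nM compound for a time course. Cell extracts immunoblotted for phosphorylated histone H3 as mitotic marker, with actin as loading reference.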
The subject of experiment [9] is HeLa. In words: Cell cycle arrest in human HeLa cells assessed as abnormal spindle structure formation at 30 nM after 24 hrs. The experiment is classed as functional, cell-based. A digest of the protocol: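 HeLa cells grown 24 h with or without 30 nM compound, then fixed in 4% formaldehyde. Stained with anti-α-tubulin monoclonal (1:1,000) and DAPI; spindle and nuclear morphology imaged by confocal microscopy. Abnormal mono-/multipolar spindles and multinucleate cells counted as a percentage of cells.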

For another experiment, the system named is U2OS. In words: Cell cycle arrest in human U2OS cells assessed as abnormal spindle structure formation at 30 nM after 16 hrs. The experiment is classed as functional, cell-based.

Active and inactive are the calls of the source. The calls are words filed in the database; no cut-off is given here.

On to `CC(CCCCNC(=O)CCCC[C@@H]1SC[C@@H]2NC(=O)N[C@@H]21)[C@H](O)C(=O)N[C@H]1Cc2ccc3c(c2)[C@]2(C4=C(c5nc(Cl)c(-c6c(Cl)[nH]c7ccccc67)o5)N=C(O4)[C@H](C(C)C)NC1=O)c1ccccc1O[C@@H]2O3` (stereo partly specified), for which the outcome in experiment [1] and in experiment [2] was inactive.

For `CC(CCCCNC(=O)CCCC[C@@H]1SC[C@@H]2NC(=O)N[C@@H]21)[C@H](O)C(=O)N[C@H]1Cc2ccc3c(c2)[C@]24C5=C(N=C(O5)[C@H](C(C)C)NC1=O)c1nc(Cl)c(o1)-c1c(Cl)[nH]c5cccc(c15)-c1cccc2c1O[C@@H]4O3` (stereo partly specified), the result in [3], in experiment [4] and in experiment [2] was inactive. For the same compound, the outcome (with HeLa [5]; in experiment [1]; in the experiment on Xenopus) was Active.

For `CC(C)[C@H](O)C(=O)N[C@H]1Cc2ccc3c(c2)[C@]24C5=C(N=C(O5)[C@H](C(C)C)NC1=O)c1nc(Cl)c(o1)-c1c(Cl)[nH]c5cccc(c15)-c1cccc2c1O[C@@H]4O3`, the outcome in experiment [4] was inactive.

As to `[H][C@]12Nc3c4cccc3[C@]13C1=C(N=C(O1)[C@H](C(C)C)NC(=O)[C@@H](NC(=O)[C@@H](O)C(C)C)Cc1ccc(c3c1)O2)c1nc(Cl)c(o1)-c1c(Cl)[nH]c2cccc-4c12` [DIAZONAMIDE A], the Activity was determined as 85.69% with HeLa [6] and 6.9% in the experiment on HeLa [7].

As to `CC(C)[C@H](O)C(=O)N[C@H]1Cc2ccc3c(c2)[C@]24C5=C(N=C(O5)[C@H](C(C)C)NC1=O)c1nc(Cl)c(o1)-c1c(Cl)[nH]c5cccc(c15)-c1cccc2c1N[C@@H]4O3`, the outcome in experiment [4] was inactive. The outcome in the experiment with HeLa [8], with HeLa [9] and in the experiment with U2OS was Active.

As to `C#CC(N)CCC(=O)O` (stereo unspecified), in experiment [4], the outcome was Active.

These data come from ChEMBL document CHEMBL1147063, “Diazonamide toxins reveal an unexpected function for ornithine delta-amino transferase in mitotic cell division” (2007).
